Laboratory results reported in paper PMC5829012 (Biochemistry, 2018).
“Also recorded” adds a separate entry of the source. Like-named read-outs stand apart in the source and are kept apart here.

Columns and labels:
[1] = tested on: Aβ42; conditions: surface plasmon resonance; cited from earlier work
[2] = tested on: Aβ aggregation; conditions: cited from earlier work
[3] = target: Aβ42 aggregation (Homo sapiens, UniProt P05067); experiment: Aβ42 aggregation kinetics by ThT fluorescence; type: biochemical; conditions: Aβ42 12.5 μM; compound 48 μM; 37°C, 26 hrs
How it was run: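 HFIP-monomerized Aβ42 was dissolved in DMSO by sonication, diluted in 20 mM HEPES pH 7.4/140 mM NaCl, spun 10 min at 4°C and kept on ice for ≤30 min. Wells were DMSO-matched; buffer ± compound served as controls. ThT was 33 μM final; plates shaken at 25 rpm, 37°C. Fluorescence (ex 440/em 480 nm) was read hourly. Triplicate.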

[4] = target: T1, Aβ42-fibrinogen interaction (Homo sapiens, UniProt P05067); experiment: AlphaLISA of the Aβ42-fibrinogen interaction; type: binding; conditions: triplicate
How it was run: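 Test compound (0.1–100 μM) incubated 30 min at RT with 10 nM biotinylated Aβ42 and 1 nM fibrinogen in 25 mM Tris-HCl pH 7.4, 150 mM NaCl, 0.05% Tween-20, 0.1% BSA. Anti-fibrinogen antibody, 20 μg/ml streptavidin donor and protein A acceptor beads added for 90 min at RT. Triplicate runs; IC50 from sigmoidal dose-response fit with 95% CI.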

[5] = tested on: fibrin clot formation from fibrinogen with or without Aβ42 oligomers; experiment: In vitro clotting; type: biochemical, human; conditions: compound 20 μM; fibrinogen 1.5 μM; thrombin; 450 nm
How it was run: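 Purified human fibrinogen (1.5 μM) was preincubated with test compound (20 μM) or 0.4% DMSO vehicle, with or without Aβ42 oligomers (3 μM). Oligomers were made from HFIP-monomerized films: sonicated in DMSO, agitated overnight at 4°C, spun at 20,000 x g, and quantified by BCA. Clotting was started with thrombin (0.5 U/mL) and CaCl₂ (5 mM) in 20 mM HEPES pH 7.4, 137 mM NaCl at RT. A450 turbidity was followed over time, in triplicate.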

[6] = tested on: Aβ42-induced activation of the FXII-mediated contact system; experiment: Kallikrein activity assay; type: biochemical, human; conditions: DXS 0.1 μg/ml
How it was run: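 Aβ42 oligomers (overnight 4°C in HEPES buffer, 1 μM final) ± test compound (40 μM) shaken 30 min at RT in 20 mM HEPES pH 7.4/140 mM NaCl. Human FXII and plasma prekallikrein added (10 nM each), then S-2302 (0.67 mM final). A405 read at RT; rate over 30 min as mU/min. DXS 0.1 µg/ml ± test compound as positive control; triplicate.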

[7] = tested on: AD mouse models; conditions: cited from earlier work
[8] = target: T1, Aβ42-fibrinogen interaction; conditions: positive control; cited from earlier work
[9] = read-out: AlphaLISA (IC50), known Aβ aggregation inhibitors (Table 1), 10 nM biotinylated Aβ42, 1 nM fibrinogen

T1 sequence (P05067 672-713 limits assumed): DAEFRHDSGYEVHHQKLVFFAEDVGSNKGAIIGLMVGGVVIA
Chain of Aβ42 aggregation (P05067 672-713 limits assumed): as above

**Q.** Which “binding to Aβ42” value [1] does the source give for CN(C)c1cccc(Oc2cnc(Nc3cccc(O)c3)nc2)c1 [SEN1269] here?
**A.** binds to Aβ42; also recorded: shown to bind Aβ42

**Q.** And the “inhibition of Aβ aggregation / β-pleated sheet assembly and toxicity” value [2]?
**A.** potent Aβ aggregation inhibitor; also recorded: block

**Q.** And the “Aβ42 aggregation (ThT fluorescence)” value [3]?
**A.** effectively inhibited Aβ42 aggregation

**Q.** What about the IC50 ([4]; RHS analogs of SEN1269 (Table 2), AlphaLISA) of the same molecule?
**A.** 17.8 µM

**Q.** What about the IC50 [4, 9] of the same molecule?
**A.** 17.8 µM

**Q.** And the “turbidity of the normal fibrin clot formed in the absence of Aβ42” value [5]?
**A.** further decreased the turbidity

**Q.** For Dextran sulfate, which “kallikrein activity (positive control)” value [6] is on record?
**A.** high kallikrein activity

**Q.** For O=C1NC(=O)c2cc(Nc3ccccc3)c(Nc3ccccc3)cc21 [4,5-Dianilino Pthalimide (DAPH), 4,5-Dianilino Pthalimide], which IC50 [4, 9] is on record?
**A.** 43.2 µM

**Q.** With Oc1cccc(Nc2ccc(Nc3cccc(O)c3)nn2)c1 [RS-0406] as the molecule, how does the “inhibition of Aβ aggregation and its toxicity” value [2] read?
**A.** strongly inhibit

**Q.** What about the IC50 [4, 9] of the same molecule?
**A.** > 100 µM

**Q.** For CN(C)CCN(Cc1ccccc1)C(=O)c1cc(-c2ccc(F)cc2)n2nc(C(C)(C)C)cc2n1 [RU-505], which cognitive impairment [7] is on record?
**A.** lessened the severity

**Q.** What about the cortical inflammation [7] of the same molecule?
**A.** reduced

**Q.** And the “vascular Aβ deposition” value [7]?
**A.** reduced

**Q.** And the “inhibition of the Aβ42-fibrinogen interaction” value [8]?
**A.** known inhibitor of the Aβ42-fibrinogen interaction

**Q.** Which “inhibition of Aβ aggregation and its toxicity” value [2] does the source give for Tanshinone here?
**A.** strongly inhibit

**Q.** And the IC50 [4, 9]?
**A.** > 100 µM
